Screening results deposited in PubChem BioAssay by several laboratories.
Sampled rows, rich in hits. Any-hit rate of the full collection: about 2.2%.
NR2E3 ag-1 = activates human NR2E3 receptor. CHO-S Gal4-NCOR/VP16-NR2E3 two-hybrid, luciferase. AID 602229. inhibition of corepressor binding, % at 3.98 µM. actives 0.35% (n = 360,000);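 active = inhibition above the mean of all tested compounds plus 3 SD, cut at about 70% in these data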;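 note: 0% = DMSO with NR2E3 transfected cells and 100% = cells lacking NR2E3 construct; higher means lower luciferase signal from less NR2E3 corepressor binding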
Target sequence (Q9Y5X4 whole entry, looked up, the tested form may be a part): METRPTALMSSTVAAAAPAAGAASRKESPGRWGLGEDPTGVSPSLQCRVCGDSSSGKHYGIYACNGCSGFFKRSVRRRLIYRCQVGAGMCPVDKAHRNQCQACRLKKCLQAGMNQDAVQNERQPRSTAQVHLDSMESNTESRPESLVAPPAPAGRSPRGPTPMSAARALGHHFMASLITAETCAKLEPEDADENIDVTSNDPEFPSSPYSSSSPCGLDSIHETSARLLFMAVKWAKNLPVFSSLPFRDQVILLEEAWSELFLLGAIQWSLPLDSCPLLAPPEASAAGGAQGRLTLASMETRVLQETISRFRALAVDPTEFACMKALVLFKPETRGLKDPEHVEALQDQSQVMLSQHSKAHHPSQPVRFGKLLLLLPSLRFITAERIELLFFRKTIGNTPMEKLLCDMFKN
V-ATPase pHluor = alters yeast V-ATPase proton transport; S. cerevisiae, pHLuorin cytosolic pH fluorescence; response, % at 10 µM; actives 0.37% (n = 350,000); in the data active = response mostly above about 7.3%, no sharp cut-off; inactive = mostly below about 5.4%; note: actives read high
GalR3 antag = antagonists of human GalR3 | actives 0.44% (n = 360,000) | inhibition, % at 3 µM | HEK293 GalR3-CNG cAMP membrane potential fluorescence; galR3 body fused to GalR1 C-terminus | O60755;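 active = inhibition above the screen-wide average plus 3 SD, cut at about 13% in these data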;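 note: forskolin and galanin both at EC90 stimulate the cells; cAMP rise reported by CNG channel membrane potential dye signal; 0% = forskolin plus galanin with DMSO and 100% = forskolin alone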
Target sequence (O60755 1-299 limits assumed): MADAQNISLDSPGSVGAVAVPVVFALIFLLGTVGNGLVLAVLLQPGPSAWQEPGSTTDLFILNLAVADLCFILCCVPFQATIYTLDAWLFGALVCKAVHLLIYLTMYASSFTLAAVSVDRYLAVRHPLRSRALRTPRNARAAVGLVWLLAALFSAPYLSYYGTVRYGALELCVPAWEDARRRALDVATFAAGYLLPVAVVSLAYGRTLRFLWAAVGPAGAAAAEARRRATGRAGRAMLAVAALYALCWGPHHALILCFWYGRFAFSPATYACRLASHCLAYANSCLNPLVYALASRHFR
FXN GAA850 act = activators of GAA850 frataxin (FXN) promoter | actives 0.56% (n = 360,000) | activation, % at 6 µM | HEK293 lucGAA850 FXN promoter luciferase reporter, 24 h; percent of 10 µM SAHA response | AID 540364;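 active = activation above the average of all compounds screened plus 3 SD, cutoff fixed separately per campaign, cut at about 7.5% in these data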;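 note: 0% = DMSO wells and 100% = 10 µM SAHA wells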
NR2E3 ag-2 = agonists of human nuclear receptor NR2E3; GST-NR2E3/biotin-RetCOR TR-FRET, 1536-well; inhibition of corepressor binding, % at 4.78 µM; actives 0.12% (n = 320,000); AID 2300;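 active = percent inhibition above the cutoff of mean plus 3 SD of all tested compounds, set per screening campaign, cut at about 20% in these data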;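 note: 0% = DMSO wells and 100% = biotin wells as full block of FRET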
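System: GST-NR2E3 and biotin-RetCOR proteins; probe or stimulus: 7 nM biotin-RetCOR; doses: compound at 4.8 µM, single dose; schedule: Compound–protein incubation for 5 h at 4 °C; detection: time-resolved FRET; read-out: percent inhibition; controls: biotin wells as high control, 0.6% DMSO wells as low control; format: 1536-well plates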
Env fusion inh = HIV envelope-mediated fusion inhibition; inhibition, % at 12.3 µM; HeLa-JRFL Env/CEM21 cell fusion, luciferase; actives 1.1% (n = 360,000);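 active = mean replicate inhibition score of at least 50 and every replicate individually at or above 50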;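 note: 0% = plate neutral controls and 100% = maraviroc near 300 nM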
The depositor's hits bear a star; i = inactive; · = not tested or not shown; ! = a repeat was not active; [ ] = another dose, or the depositor's remark.

SMILES | NR2E3 ag-1 | V-ATPase pHluor | GalR3 antag | FXN GAA850 act | NR2E3 ag-2 | Env fusion inh
O=c1cc(O)c2sc(Nc3ccc(F)c(Cl)c3)nc2[nH]1 | -14 | 1 | -3 | 2 | 3 | 68*
O=C(Nc1ccc(N2CCN(C(=O)c3ccc(Cl)cc3)CC2)cc1)c1ccc2c(c1)OCCO2 | -11 | 0 | -5 | -8 | 2 | 86*
CO[C@H](C(=O)N(C)C[C@@H]1OCc2ccccc2-c2c(n(C)c3ccccc23)C(=O)N([C@H](C)CO)C[C@@H]1C)c1ccccc1 | 8 | 2 | 1 | 3 | · | 78*
CCOC(=O)C1=C(C(=O)OCC)C2N(Cc3ccc(Br)cc3)c3ccccc3[C@@]23C[C@@H](C(=O)OC)N(S(=O)(=O)c2cccs2)C3=N1 (stereo partly drawn) | · | · | 3 | · | · | 59*
CN(C)c1ccc(C=c2c3ccccc3n3c2c2ccccc2[n+]3C)cc1 | 27 | -32 | -4 | -10 | · | 58*
C/C=C/c1cnc2c(c1)C(=O)N([C@H](C)CO)C[C@H](C)[C@@H](CN(C)C(=O)NCCC)O2 | · | · | · | · | · | -23[16.7 µM]
C[C@@H]1CN([C@H](C)CO)S(=O)(=O)c2ccc(-c3cccnc3)cc2O[C@H]1CN(C)CC1CC1 | · | · | · | · | · | 0[16.7 µM]
O=C(C[C@@H]1CC[C@@H](NC(=O)C2CC2)[C@@H](CO)O1)NCCCN1CCOCC1 | · | · | · | · | · | 5[16.7 µM]
Clc1ccccc1CSc1nnc(-c2ccccn2)n1Cc1ccco1 | 12 | -1 | 1 | 0 | 3 | 66*
CS(=O)(=O)c1ccc(C(=O)OCc2nnc(-c3ccc(Cl)cc3)o2)cc1[N+](=O)[O-] | -1 | 0 | · | 14* | 1 | ·
COc1ccc2[nH]c(=O)c(CN(Cc3cccs3)S(=O)(=O)c3cccc4nsnc34)cc2c1 | 0 | -1 | -6 | -3 | 3 | 70*
COc1ccccc1NC(=O)C(C)OC(=O)Cc1n[nH]c(=O)c2ccccc12 (stereo not drawn) | 15 | 16* | -2 | 1 | 1 | -6
COc1ccc(NC(=O)N(C)C[C@@H]2Oc3ccc(NS(=O)(=O)c4c(C)noc4C)cc3CC(=O)N([C@H](C)CO)C[C@@H]2C)cc1 | · | · | · | · | · | -10[16.7 µM]
Nc1ccc2c(c1)Cc1cc(Cl)c(Cl)cc1-2 | -30 | 0 | -3 | 1 | · | 60*
C[C@@H]1CN([C@@H](C)CO)C(=O)c2ccccc2-c2ccccc2CO[C@@H]1CN(C)C(=O)Nc1ccc2c(c1)OCO2 | · | · | · | · | · | 59*[16.7 µM]
C[C@@H]1CCCCO[C@H](CN(C)Cc2ccc(C(=O)O)cc2)[C@H](C)CN([C@H](C)CO)C(=O)c2cc(NS(=O)(=O)c3ccc(Cl)cc3)ccc2O1 | · | · | · | · | · | -18[16.7 µM]
COc1ccc(NC(C)=[N+](C)CCNS(=O)(=O)c2ccc(Cl)cc2)cc1Cl | -26 | 0 | -4 | 0 | 0 | i
COc1ccc(C)cc1NS(=O)(=O)c1ccc2c(c1)NC(=O)C(C)S2 (stereo not drawn) | 8 | -4 | -8 | -1 | 1 | 1
COc1ccccc1C(=O)NCCC(=O)NC1CCCCC1C (stereo not drawn) | 17 | 3 | -4 | 0 | -1 | -38
CCn1ncc(C2=NOC(C(=O)Nc3cccnc3)C2)c1C (stereo not drawn) | 23 | -2 | -5 | -1 | 3 | -10
Cc1ccc(S(=O)(=O)N(C)C[C@@H]2Oc3cc(Br)ccc3S(=O)(=O)N([C@H](C)CO)C[C@@H]2C)cc1 | · | · | · | · | · | 63*[16.7 µM]
O=C(O)C[C@H]1C[C@H]2c3cc(NC(=O)Nc4ccccc4F)ccc3O[C@H]2[C@@H](CO)O1 | · | · | · | · | · | -10[16.7 µM]
CC(=O)c1cccc(Nc2nc(-c3cccc([N+](=O)[O-])c3)cs2)c1 | -75 | 0 | 6 | 8.0* | 2 | 72*
COC(=O)CCC[C@H]1CC2(C[C@H](CCCO[Si](C)(C)C(C)(C)C)N1C(=O)OC(C)(C)C)OCCO2 | -10 | 2 | -2 | 0 | 4 | 74*
Cn1cnnc1Sc1nc([N+](=O)[O-])nn1C | -14 | 0 | -5 | 3 | 4 | 13
SMILES | NR2E3 ag-1 | V-ATPase pHluor | GalR3 antag | FXN GAA850 act | NR2E3 ag-2 | Env fusion inh
C[C@H](CO)N1C[C@H](C)[C@@H](CN(C)Cc2cccnc2)Oc2ncc(-c3ccccc3)cc2C1=O | · | · | · | · | · | 7[16.7 µM]
C[C@@H]1CN([C@@H](C)CO)C(=O)c2cccc(NC(=O)c3cnccn3)c2O[C@@H]1CN(C)S(=O)(=O)c1ccc(F)cc1 | · | · | · | · | · | -26[16.7 µM]
COc1cccc(-c2noc(C3CCCN(S(=O)(=O)c4cccc(Cl)c4C)C3)n2)c1 (stereo not drawn) | -2 | 2 | -3 | 0 | 2 | 112*
CC1=CC(C)(C)N(C(=O)c2ccccc2)c2ccc(C)cc21 | -8 | 1 | -6 | 1 | · | 94*
C[C@H](CO)N1C[C@H](C)[C@@H](CN(C)C)Oc2cc(C#CC3CCCC3)ccc2S1(=O)=O | · | · | · | · | · | 11[16.7 µM]
COC(=O)[C@@]1(Cc2ccccc2)[C@H]2C(=O)N(Cc3ccccc3)C(=O)[C@H]2[C@H]2CN=C(SCC(=O)c3ccccc3)N21 | -38 | 1 | -8 | -1 | · | 16
CCOC(=O)C1CCCN(Cc2nc(N)nc(Nc3ccc(OC)cc3)n2)C1 (stereo not drawn) | -10 | -2 | -5 | -4 | -3 | 70*
COc1ccc(S(=O)(=O)N(C)C[C@@H]2OCCCC[C@H](C)Oc3ccc(NS(=O)(=O)c4c(C)noc4C)cc3C(=O)N([C@H](C)CO)C[C@@H]2C)cc1 | · | · | · | · | · | -26[16.7 µM]
CCC1=CC(c2ccccc2)n2ncnc2N1 (stereo not drawn) | -21 | 14* | -5 | 0 | -5 | 3
COc1cccc(Cl)c1NC(=O)N1CCc2c([nH]c3ccccc23)C1C(F)(F)F (stereo not drawn) | 5 | 2 | 4 | 2 | -4 | 83*
COC(=O)[C@H](CC(C)C)N(Cc1ccccc1)S(=O)(=O)N(Cc1ccc(OC)cc1)[C@@H](CC(C)C)C(=O)OC | 26 | -3 | -6 | -2 | · | 75*
C[C@@H]1CN([C@H](C)CO)C(=O)c2cc(/C=C/c3ccccc3)cnc2O[C@H]1CN(C)Cc1ccccc1 | · | · | · | · | · | 4[16.7 µM]
CCn1c(=NC(=O)CS(=O)(=O)c2ccc(C)cc2)sc2cccc(OC)c21 | 28 | 7 | -4 | -1 | 0 | 75*
Cc1ccn2cc(-c3ccc(Br)cc3)nc2c1 | -136 | 2 | -5 | 2 | 0 | -75
Cc1ccccc1C(=O)Nc1nnc(-c2ccncc2)o1 | -7 | -2 | 1 | 2 | 3 | -5
